Converted amounts (≈) assume the structure as drawn. The source made the active and inactive calls. The calls are words filed in the database; no cut-off is given here.
What was measured:
Actinomyces viscosus [1] = assay: Chlorohexidine coefficient for Actinomyces viscosus M-100; type: functional
Summary of the method: (§1)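 Hydroxylapatite-grown plaques were exposed once daily for 2 min to varying concentrations of agent until the organisms were killed. The highest level tested was 0.2% w/v for 5 days. Tests were run in duplicate. PBI is the concentration (mM) × duration (min) × frequency (days) needed for plaque kill. CC is the chlorhexidine PBI divided by the test-agent PBI.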

Actinomyces viscosus [2] = assay: Plaque bactericidal index against Actinomyces viscosus M-100 measured as chlorohexidine coefficient; type: functional; summary of the method: as §1
Streptococcus sobrinus [3] = assay: Minimal bactericidal concentration against Streptococcus sobrinus 6715-13; type: functional
Summary of the method: (§2)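 Plaques were grown on standardized ceramic hydroxylapatite plates and immersed once in agent for 30 min. They were rinsed with sterile distilled water, moved to fresh broth and incubated anaerobically at 37 °C. Kill meant no further culture acid production, no turbidity change, and no growth when 48-h post-treatment plaque samples were subcultured. Tests were run in duplicate.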

Streptococcus sobrinus [4] = assay: Plaque bactericidal index against Streptococcus sobrinus 6715-13 measured as chlorohexidine coefficient; type: functional; summary of the method: as §1
Streptococcus sobrinus [5] = assay: Chlorohexidine coefficient for Streptococcus sobrinus 6715-13; type: functional; summary of the method: as §1
Actinomyces viscosus [6] = assay: Plaque bactericidal index against Actinomyces viscosus M-100 measured as chlorohexidine coefficient; d=Not bactericidal at highest concentration tested (0.2% w/v, 2min, 5 days); type: functional, organism-based; summary of the method: as §1
Streptococcus sobrinus [7] = assay: Plaque bactericidal index against Streptococcus sobrinus 6715-13 measured as chlorohexidine coefficient; d=Not bactericidal at highest concentration tested (0.2% w/v, 2min, 5 days); type: functional, organism-based; summary of the method: as §1
Actinomyces viscosus [8] = assay: Chlorohexidine coefficient for Actinomyces viscosus 8A06; type: functional; summary of the method: as §1
Actinomyces viscosus [9] = assay: Chlorohexidine coefficient for Actinomyces viscosus M-626; type: functional; summary of the method: as §1
Actinomyces viscosus [10] = assay: Chlorohexidine coefficient for Actinomyces viscosus T14V; type: functional; summary of the method: as §1
Actinomyces viscosus [11] = assay: Plaque bactericidal index against Actinomyces viscosus 8A06; type: functional; summary of the method: as §1
Actinomyces viscosus [12] = assay: Plaque bactericidal index against Actinomyces viscosus M-100; type: functional; summary of the method: as §1
Actinomyces viscosus [13] = assay: Plaque bactericidal index against Actinomyces viscosus 626; type: functional; summary of the method: as §1
Actinomyces naeslundii [14] = assay: Chlorohexidine coefficient for Actinomyces naeslundii 631; type: functional; summary of the method: as §1
Actinomyces naeslundii [15] = assay: Chlorohexidine coefficient for Actinomyces naeslundii B74; type: functional; summary of the method: as §1
Actinomyces naeslundii [16] = assay: Chlorohexidine coefficient for Actinomyces naeslundii N/3; type: functional; summary of the method: as §1
Actinomyces naeslundii [17] = assay: Chlorohexidine coefficient for Actinomyces naeslundii N/9; type: functional; summary of the method: as §1
Actinomyces naeslundii [18] = assay: Plaque bactericidal index against Actinomyces naeslundii 631; type: functional; summary of the method: as §1
Actinomyces naeslundii [19] = assay: Plaque bactericidal index against Actinomyces naeslundii N/9; type: functional; summary of the method: as §1
Actinomyces naeslundii [20] = assay: Plaque bactericidal index against Actinomyces naeslundii B74; type: functional; summary of the method: as §1
Streptococcus sanguinis [21] = assay: Chlorohexidine coefficient for Streptococcus sanguis ATCC 10558; type: functional; summary of the method: as §1
Streptococcus mitis [22] = assay: Chlorohexidine coefficient for Streptococcus mitis 176-A1; type: functional; summary of the method: as §1
Streptococcus mitis [23] = assay: Chlorohexidine coefficient for Streptococcus mitis 90557; type: functional; summary of the method: as §1
Streptococcus mitis [24] = assay: Plaque bactericidal index against Streptococcus mitis 176-A1; type: functional; summary of the method: as §1
Streptococcus mitis [25] = assay: Plaque bactericidal index against Streptococcus mitis 90557; type: functional; summary of the method: as §1
Streptococcus sanguinis [26] = assay: Chlorohexidine coefficient for Streptococcus sanguis H7P; type: functional
Summary of the method: (§3)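 Plaques were grown on standardized ceramic hydroxylapatite plates and treated once daily for 2 min with varying concentrations until kill. They were then rinsed in sterile water and incubated in fresh broth at 37 °C anaerobically. Kill meant no acid production, no turbidity change, and no regrowth of 48-h post-treatment subcultures. Tests were run in duplicate. PBI = concn (mM) × min × days to kill; CC = chlorhexidine PBI ÷ test PBI.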

Streptococcus sanguinis [27] = assay: Plaque bactericidal index against Streptococcus sanguis ATCC 10558; type: functional; summary of the method: as §1
Streptococcus sanguinis [28] = assay: Plaque bactericidal index against Streptococcus sanguis H7P; type: functional; summary of the method: as §3
Streptococcus sobrinus [29] = assay: Chlorohexidine coefficient for Streptococcus sobrinus SL-1; type: functional; summary of the method: as §1
Streptococcus sobrinus [30] = assay: Plaque bactericidal index against Streptococcus sobrinus 6715-13; type: functional; summary of the method: as §1
Streptococcus sobrinus [31] = assay: Plaque bactericidal index against Streptococcus sobrinus SL-1; type: functional; summary of the method: as §1
Streptococcus mutans [32] = assay: Chlorohexidine coefficient for Streptococcus mutans FA-1; type: functional; summary of the method: as §1
Streptococcus mutans [33] = assay: Chlorohexidine coefficient for Streptococcus mutans GR-5; type: functional; summary of the method: as §1
Streptococcus mutans [34] = assay: Chlorohexidine coefficient for Streptococcus mutans IB1600; type: functional; summary of the method: as §1
Streptococcus mutans [35] = assay: Chlorohexidine coefficient for Streptococcus mutans OMZ-61; type: functional; summary of the method: as §1
Streptococcus mutans [36] = assay: Plaque bactericidal index against Streptococcus mutans FA-1; type: functional; summary of the method: as §1
Streptococcus mutans [37] = assay: Plaque bactericidal index against Streptococcus mutans GR-5; type: functional; summary of the method: as §1
Streptococcus mutans [38] = assay: Plaque bactericidal index against Streptococcus mutans IB1600; type: functional; summary of the method: as §1
Streptococcus mutans [39] = assay: Plaque bactericidal index against Streptococcus mutans OMZ-61; type: functional; summary of the method: as §3
Actinomyces naeslundii [40] = assay: Plaque bactericidal index against Actinomyces naeslundii N/3; type: functional; summary of the method: as §1
Streptococcus sobrinus [41] = assay: Minimal bactericidal concentration against Streptococcus sobrinus 6715-13.; type: functional; summary of the method: as §2
Actinomyces viscosus [42] = assay: Plaque bactericidal index against Actinomyces viscosus M-100 measured as chlorohexidine coefficient; not bactericidal at highest concentration tested (0.2% w/v, 2min, 5 days); type: functional, organism-based; summary of the method: as §1
Streptococcus sobrinus [43] = assay: Minimal bactericidal concentration against d Streptococcus sobrinus 6715-13; Not active at 20 mM; type: functional, organism-based; summary of the method: as §2

Q: Which results are given for `Br.CCCCCCCCCN=c1ccn(CCCCCCCC)cc1`?
A: CC (Actinomyces viscosus [1]): 1.9; PBI (Actinomyces viscosus [2]): 9.7; MBC (Streptococcus sobrinus [3]): 1210 µM; PBI (Streptococcus sobrinus [4]): 9.7; CC (Streptococcus sobrinus [5]): 2.6

Q: With `CCCCCCCCCCCCCCN=c1ccn(Cc2ccccc2)cc1` as the molecule, how does the PBI (Actinomyces viscosus [6]) read?
A: Not bactericidal

Q: And the MBC (Streptococcus sobrinus [3])?
A: 240 µM (≈ 91.3 µg/mL)

Q: What about the PBI (Streptococcus sobrinus [7]) of the same molecule?
A: Not bactericidal

Q: With `Br.CCCCCCCCN=c1ccn(CCCCCCC)cc1` as the molecule, how does the CC (Actinomyces viscosus [1]) read?
A: 2.5

Q: What about the PBI (Actinomyces viscosus [2]) of the same molecule?
A: 7.8

Q: And the MBC (Streptococcus sobrinus [3])?
A: 1300 µM

Q: What about the PBI (Streptococcus sobrinus [4]) of the same molecule?
A: 7.8

Q: What about the CC (Streptococcus sobrinus [5]) of the same molecule?
A: 3.3

Q: Which CC (Actinomyces viscosus [1]) does the source give for `CCCCCCCCCn1ccc(=NCCCCCC)cc1.Cl` here?
A: 2.2

Q: And the PBI (Actinomyces viscosus [2])?
A: 8.8

Q: And the MBC (Streptococcus sobrinus [3])?
A: 290 µM

Q: What about the PBI (Streptococcus sobrinus [4]) of the same molecule?
A: 2.9

Q: What about the CC (Streptococcus sobrinus [5]) of the same molecule?
A: 8.8

Q: What does the source list for `CCCCCCCCN=c1ccn(CCCCCCCC)cc1.Cl` [PIRTENIDINE HYDROCHLORIDE]?
A: CC (Actinomyces viscosus [8]): 4.6; CC (Actinomyces viscosus [1]): 6.9; CC (Actinomyces viscosus [9]): 13.7; CC (Actinomyces viscosus [10]): 13.7; PBI (Actinomyces viscosus [11]): 4.2; PBI (Actinomyces viscosus [12]): 2.8; PBI (Actinomyces viscosus [2]): 2.8; PBI (Actinomyces viscosus [13]): 1.4; CC (Actinomyces naeslundii [14]): 6.9; CC (Actinomyces naeslundii [15]): 13.7; CC (Actinomyces naeslundii [16]): 13.7; CC (Actinomyces naeslundii [17]): 13.7; PBI (Actinomyces naeslundii [18]): 2.8; PBI (Actinomyces naeslundii [19]): 1.4; PBI (Actinomyces naeslundii [20]): 1.4; CC (Streptococcus sanguinis [21]): 6.4; CC (Streptococcus mitis [22]): 1.6; CC (Streptococcus mitis [23]): 6.4; PBI (Streptococcus mitis [24]): 20; PBI (Streptococcus mitis [25]): 5; CC (Streptococcus sanguinis [26]): 3.2; PBI (Streptococcus sanguinis [27]): 5; PBI (Streptococcus sanguinis [28]): 10; CC (Streptococcus sobrinus [29]): 9.1; PBI (Streptococcus sobrinus [30]): 2.8; PBI (Streptococcus sobrinus [31]): 2.8; CC (Streptococcus mutans [32]): 18.3; CC (Streptococcus mutans [33]): 18.3; CC (Streptococcus mutans [34]): 18.3; CC (Streptococcus mutans [35]): 18.3; PBI (Streptococcus mutans [36]): 1.4; PBI (Streptococcus mutans [37]): 1.4; PBI (Streptococcus mutans [38]): 1.4; PBI (Streptococcus mutans [39]): 1.4; MBC (Streptococcus sobrinus [3]): 280 µM; PBI (Streptococcus sobrinus [4]): 2.8; CC (Streptococcus sobrinus [5]): 9.1; PBI (Actinomyces naeslundii [40]): 1.4

Q: Which CC (Actinomyces viscosus [1]) does the source give for `CCCCCCCCN=c1ccn(Cc2ccccc2)cc1.Cl` here?
A: 1.6

Q: What about the PBI (Actinomyces viscosus [2]) of the same molecule?
A: 12

Q: And the MBC (Streptococcus sobrinus [3])?
A: 1500 µM

Q: And the PBI (Streptococcus sobrinus [4])?
A: 24

Q: What about the CC (Streptococcus sobrinus [5]) of the same molecule?
A: 1.1

Q: With `CCCCCCCCN=c1ccn(Cc2ccc(Cl)cc2)cc1.Cl` as the molecule, how does the CC (Actinomyces viscosus [1]) read?
A: 3.6

Q: And the PBI (Actinomyces viscosus [2])?
A: 5.4

Q: And the MBC (Streptococcus sobrinus [3])?
A: 270 µM

Q: And the PBI (Streptococcus sobrinus [4])?
A: 10.9

Q: And the CC (Streptococcus sobrinus [5])?
A: 2.3

Q: How did the CC (Actinomyces viscosus [1]) turn out when `CCCCCCCn1ccc(=NCCCCCC)cc1.Cl` was run?
A: 3

Q: What about the PBI (Actinomyces viscosus [2]) of the same molecule?
A: 6.4

Q: And the MBC (Streptococcus sobrinus [41])?
A: 1600 µM

Q: What about the PBI (Streptococcus sobrinus [4]) of the same molecule?
A: 12.8

Q: And the CC (Streptococcus sobrinus [5])?
A: 2

Q: For `CN=c1ccn(C)cc1`, which PBI (Actinomyces viscosus [42]) is on record?
A: Not bactericidal

Q: What about the MBC (Streptococcus sobrinus [43]) of the same molecule?
A: inactive

Q: What about the PBI (Streptococcus sobrinus [7]) of the same molecule?
A: Not bactericidal

Q: Which results are given for `CCCCCCCCn1ccc(=NCCCCCC)cc1.Cl`?
A: CC (Actinomyces viscosus [1]): 6.4; PBI (Actinomyces viscosus [2]): 3; MBC (Streptococcus sobrinus [3]): 310 µM; PBI (Streptococcus sobrinus [4]): 4.6; CC (Streptococcus sobrinus [5]): 5.6

Q: For `CCCCCCCCCN=c1ccn(CCCCCCCCC)cc1.Cl`, which CC (Actinomyces viscosus [1]) is on record?
A: 4

Q: What about the PBI (Actinomyces viscosus [2]) of the same molecule?
A: 5.2

Q: What about the MBC (Streptococcus sobrinus [3]) of the same molecule?
A: 2610 µM

Q: And the PBI (Streptococcus sobrinus [4])?
A: 10.4

Q: And the CC (Streptococcus sobrinus [5])?
A: 2.5

Q: For `Br.CCCCC(CC)CN=c1ccn(CC(CC)CCCC)cc1` (configuration not stated), which CC (Actinomyces viscosus [1]) is on record?
A: 1

Q: What about the PBI (Actinomyces viscosus [2]) of the same molecule?
A: 20

Q: And the MBC (Streptococcus sobrinus [3])?
A: 1250 µM

Q: And the PBI (Streptococcus sobrinus [4])?
A: 20

Q: What about the CC (Streptococcus sobrinus [5]) of the same molecule?
A: 1.3

Q: With `CCCCCCN=c1ccn(CCCCCC)cc1` as the molecule, how does the PBI (Actinomyces viscosus [6]) read?
A: Not bactericidal

Q: And the MBC (Streptococcus sobrinus [3])?
A: 1580 µM (≈ 415 µg/mL)

Q: What about the PBI (Streptococcus sobrinus [7]) of the same molecule?
A: Not bactericidal

Q: With `CCCCCCCCN=c1ccn(CCCCCCCCCCn2ccc(=NCCCCCCCC)cc2)cc1` [OCTENIDINE] as the molecule, how does the CC (Actinomyces viscosus [1]) read?
A: 1

Q: And the PBI (Actinomyces viscosus [2])?
A: 19.2

Q: What about the MBC (Streptococcus sobrinus [3]) of the same molecule?
A: 3200 µM (≈ 1760 µg/mL)

Q: And the PBI (Streptococcus sobrinus [4])?
A: 25.6

Q: What about the CC (Streptococcus sobrinus [5]) of the same molecule?
A: 1

— ChEMBL document CHEMBL1123990, “The in vitro dental plaque inhibitory properties of a series of N-[1-alkyl-4(1H)-pyridinylidene]alkylamines” (1988)
